Experimental data from ChEMBL document CHEMBL3244060, “Methotrexate analogues. 8. Synthesis and biological evaluation of bisamide derivatives as potential prodrugs” (J Med Chem, 1977).
≈ marks a conversion by molar mass, not a printed value. Calls of active or inactive are those of the source. No cut-off for these calls is given here.

How the values were obtained:
L1210 [1] = assay: Antitumor activity against mouse L1210 cells allografted in mouse assessed as increase in life span at 15 to 525 mg/kg, ip qd administered every 3 days for 7 days; type: functional, organism-based
In short: (§1)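 Mice inoculated ip with 10^5 L1210 cells on day 0. Test agents injected ip in 10% Tween 80 on days 1, 4 and 7; doses 15 to 525 mg/kg. Positive control given as disodium salt in aqueous solution. Test groups of 5, control groups of 10-15. Median survival scored; %ILS = 100 × (T − C)/C.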

Mus musculus = assay: Toxicity in mouse allografted with mouse L1210 cells at 15 to 525 mg/kg, ip qd administered every 3 days for 7 days; type: organism-based; set-up: dose 15-525 mg/kg, route intraperitoneal; conditions: in vivo; in short: as §1
[2] = Cytotoxicity against RBL cells assessed as growth inhibition; type: functional; conditions: Rattus norvegicus, read-out: ID50 (the source's name)
CCRF-CEM = assay: Cytotoxicity against human CCRF-CEM cells assessed as growth inhibition; type: functional; conditions: read-out: ID50 (the source's name)
L1210 [3] = assay: Antitumor activity against mouse L1210 cells allografted in mouse assessed as increase in life span at 7 mg/kg, sc administered daily up to death started on day 5 post tumor implantation relative to control; type: functional; conditions: 120 h, route subcutaneous
Serum = assay: Drug level in rat whole serum treated with methotrexate di-n-butyl ester measured after 1 hr by TLC analysis; type: ADME, cell-free
In short: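 Fresh rat serum 0.9 mL plus compound 0.006 g in 0.1 mL Me2SO, incubated at 37 °C with gentle shaking for up to 24 h. Cooled on ice, diluted 1.5-fold with methanol to precipitate protein, centrifuged. Supernatant run on fluorescent cellulose TLC developed with 0.5 M phosphate buffer pH 7.4 to detect parent compound and metabolites.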

Plasma = assay: Drug level in mouse plasma treated with methotrexate bis(benzylamide) at 100 mg/kg, ip measured after 6 to 24 hrs by TLC analysis; type: ADME, organism-based; set-up: dose 100 mg/kg, route intraperitoneal; conditions: in vivo
In short: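 Normal mice received a single ip dose of 100 mg/kg in 10% Tween 80. One animal was killed at 6 h and one at 24 h. Blood was taken by ocular puncture with a heparinized syringe and the red cells spun down. Plasma 0.2 mL was cooled on ice and diluted with methanol 0.4 mL to precipitate protein, then centrifuged. Analysed by cellulose TLC developed in 0.5 M phosphate buffer pH 7.4.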

L1210 [4] = assay: Antitumor activity against mouse L1210 cells allografted in mouse assessed as median survival time at 15 mg/kg, ip qd administered every 3 days for 7 days; type: functional; conditions: route intraperitoneal
In short: (§2)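 Mice were inoculated ip with 10^5 L1210 leukemia cells on day 0. Dosing was ip on days 1, 4 and 7 in 10% Tween 80, with the methotrexate disodium salt in water, over 15–525 mg/kg. Survival was recorded in days as the range and median per group, with 5 treated and 10-15 untreated controls.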

L1210 [5] = assay: Antitumor activity against mouse L1210 cells allografted in mouse assessed as increase in life span at 15 mg/kg, ip qd administered every 3 days for 7 days relative to control; type: functional; conditions: route intraperitoneal
In short: (§3)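 L1210 cells (10^5) implanted ip in mice on day 0. Compounds given ip in 10% Tween 80 on days 1, 4 and 7, at doses from 15 to 525 mg/kg. Methotrexate was given as the disodium salt in aqueous solution. Groups had 5 treated and 10-15 control animals. %ILS = 100 × (T − C)/C, where T and C are median survival days of treated and control mice.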

L1210 [6] = assay: Antitumor activity against mouse L1210 cells allografted in mouse assessed as median survival time at 25 mg/kg, ip qd administered every 3 days for 7 days; type: functional; conditions: route intraperitoneal; in short: as §2
L1210 [7] = assay: Antitumor activity against mouse L1210 cells allografted in mouse assessed as increase in life span at 25 mg/kg, ip qd administered every 3 days for 7 days relative to control; type: functional; conditions: route intraperitoneal; in short: as §3

In the case of `CN(Cc1cnc2nc(N)nc(N)c2n1)c1ccc(C(=O)N[C@@H](CCC(=O)NC2CCCCC2)C(=O)NC2CCCCC2)cc1`, the Activity (L1210 [1]) is reported as “inactive”, the Activity (Mus musculus) is reported as “Toxic” and the IC50 [2] is reported as 0.22 µg/mL (≈ 0.357 µM). For the same compound, the IC50 (CCRF-CEM) was 1 µg/mL (≈ 1.62 µM).

With `CN(Cc1cnc2nc(N)nc(N)c2n1)c1ccc(C(=O)N[C@@H](CCC(=O)N2CCCC2)C(=O)N2CCCC2)cc1` the Activity (L1210 [1]) was “inactive” and the Activity (Mus musculus) was “Toxic”.

In the case of `CCC(C)NC(=O)CC[C@H](NC(=O)c1ccc(N(C)Cc2cnc3nc(N)nc(N)c3n2)cc1)C(=O)NC(C)CC` (some centres undefined), the IC50 (CCRF-CEM) is reported as greater than 10 µg/mL.

In the case of `CN(Cc1cnc2nc(N)nc(N)c2n1)c1ccc(C(=O)N[C@@H](CCC(=O)NCCCO)C(=O)NCCCO)cc1`, the IC50 (CCRF-CEM) is reported as greater than 10 µg/mL.

`Nc1nc(N)c2nc(CNc3ccc(C(=O)N[C@@H](CCC(=O)NCc4ccccc4)C(=O)NCc4ccccc4)cc3)cnc2n1` gave an ILS at 7 mg/kg (L1210 [3]) of 30%.

For `CN(Cc1cnc2nc(N)nc(N)c2n1)c1ccc(C(=O)N[C@@H](CCC(N)=O)C(N)=O)cc1`, the IC50 (CCRF-CEM) was greater than 10 µg/mL.

With `CN(Cc1cnc2nc(N)nc(N)c2n1)c1ccc(C(=O)N[C@@H](CCC(=O)O)C(=O)O)cc1` [METHOTREXATE] the Drug metabolism (Serum) was “metabolite_detected”, the IC50 [2] was 0.003 µg/mL (≈ 0.0066 µM) and the IC50 (CCRF-CEM) was 0.003 µg/mL (≈ 0.0066 µM). The Drug metabolism (Plasma) was “metabolite_detected”.

Compound `CCCCCCNC(=O)CC[C@H](NC(=O)c1ccc(N(C)Cc2cnc3nc(N)nc(N)c3n2)cc1)C(=O)NCCCCCC` has an IC50 (CCRF-CEM) of 10 µg/mL (≈ 16.1 µM).

Work on `CN(Cc1cnc2nc(N)nc(N)c2n1)c1ccc(C(=O)N[C@@H](CCC(=O)[O-])C(=O)[O-])cc1.[Na+].[Na+]` [METHOTREXATE SODIUM] yielded an MST (L1210 [4]) of 15 days, an ILS at 15 mg/kg (L1210 [5]) of 66% and an MST (L1210 [6]) of 18 days. The ILS at 25 mg/kg (L1210 [7]) was 100%.
